AHR activator = AHR activators, primary screen, cell-based, luminescence, luciferase reporter, human. AHR-responsive luciferase reporter cells. activation, % at 5 µM. 2.5% of 320,000 active; in the data active means activation above about 47%
proCasp3 act = activators of human procaspase-3 D3A mutant, primary screen, biochemical, absorbance, PC-3 D3A mutant, single concentration; 0.11% of 330,000 active; activation, % at 8.5 µM; AID 463141, 2010; recombinant procaspase-3 D3A, Ac-DEVD-pNA absorbance 405 nm; Caspase-3 (Homo sapiens), P42574;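 active means activation above the mean of all tested compounds plus 3 SD, cut at about 21% in these data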
Target sequence (P42574 whole entry D9A/D28A/D175A): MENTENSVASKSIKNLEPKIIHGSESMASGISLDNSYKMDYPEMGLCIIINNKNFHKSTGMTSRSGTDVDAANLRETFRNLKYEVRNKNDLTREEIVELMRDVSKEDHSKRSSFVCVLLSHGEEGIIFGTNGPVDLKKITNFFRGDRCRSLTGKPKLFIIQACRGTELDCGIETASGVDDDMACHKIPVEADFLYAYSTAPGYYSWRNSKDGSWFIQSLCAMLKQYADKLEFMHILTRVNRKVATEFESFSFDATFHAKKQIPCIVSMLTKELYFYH
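Test system: Procaspase-3 D3A mutant; medium: Zinc-free HEPES/NaCl buffer with 0.01% Triton X-100 at pH 7.4; reagent: DEVD-pNA substrate; doses: one concentration, 8.5 µM nominal, 0.8% DMSO; times: 1 h preincubation plus 2 h reaction at 25 °C; signal: Epi-absorbance at 405 nm of released p-nitroaniline, 0 and 120 min; replicates: singlicate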
proCasp7 act = procaspase-7 activators, primary screen, counter-screen for procaspase-3 activator project, biochemical, absorbance, HTS, human. Caspase-7 (Homo sapiens), P55210. recombinant procaspase-7, Ac-DEVD-pNA absorbance 405 nm; D23A/D198A/D206A triple mutant, cannot self-cleave; scale: DMSO 0, 5 µM enzyme 100. activation, % at 8.5 µM. 0.093% of 330,000 active. AID 463210, 2010;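 active means percent activation above the screen-wide mean plus 3 SD, cut at about 25% in these data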
Target sequence (P55210 whole entry D23A/D198A/D206A): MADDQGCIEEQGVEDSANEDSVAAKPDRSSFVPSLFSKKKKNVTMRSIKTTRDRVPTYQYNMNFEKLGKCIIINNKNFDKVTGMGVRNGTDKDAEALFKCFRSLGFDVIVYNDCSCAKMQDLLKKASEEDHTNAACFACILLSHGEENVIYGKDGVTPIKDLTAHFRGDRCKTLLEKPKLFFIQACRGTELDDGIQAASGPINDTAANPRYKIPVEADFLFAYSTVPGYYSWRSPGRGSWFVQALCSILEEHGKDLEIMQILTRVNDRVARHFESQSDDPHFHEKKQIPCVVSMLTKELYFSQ
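Material: Procaspase-7 triple mutant (PC-7 D3A) | Quantity: 2 µM procaspase-7 mutant as dispensed | Reagent: DEVD-pNA substrate | Times: 1 h preincubation, 2 h reaction | Technique: 405 nm absorbance of p-nitroaniline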
PolyA inhibitor = polyadenylation inhibitors in yeast reporter cells, primary screen, luminescence, S. cerevisiae. 0.02% of 300,000 active. activity score, % at 12 µM. S. cerevisiae SKY197-pL101 polyadenylation reporter, beta-gal luminescence; efflux-impaired pdr1/pdr3 knockout yeast; score 100 = 6 SD above DMSO;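 active means lowest replicate activity score at least 50, where 100 means six control SD above control mean; inconclusive means lowest score under 50 but half or more replicates reach 50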;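 further: yeast exposed to compound for 9 h at 30 °C; higher score means more reporter readthrough which indicates perturbed polyadenylation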
AHR act cf = AHR activators, confirmation, cell-based, luminescence, luciferase reporter, human | 87% of 2,300 active | shares compounds with AHR activator | human cells, AHR-responsive luciferase reporter | activation, % at 9 µM | AID 2845, 2010; in the data active means activation above about 49%;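 further: HepG2 hepatoma cells carrying a DRE-driven firefly luciferase reporter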
PXR act counter = human PXR activators, counter-screen for AHR activator project, cell-based, luciferase luminescence; shares compounds with AHR activator; cell-based PXR reporter; activation, % at 11.6 µM; 88% of 2,300 active; in the data active means activation above about 11%;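 further: human hepatoma DPX-2 cells expressing full-length human PXR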
Large screens that a line does not name were inactive (follow-up assays come after a bar, where shown). This is a sample that favours compounds with a hit; in the whole collection about 2.6% have one here.

COc1ccc(NC2CCCN(C(=O)c3oc(C)cc3C)C2)cc1OC (stereo not given)	none
Cc1ccc(C(C)(C)C)cc1S(=O)(=O)N1CCC(C(=O)N2CCN(c3ccc(O)cc3)CC2)CC1	none (no result: PolyA inhibitor)
Cc1sc2nc(CSc3cccc(C(F)(F)F)c3)[nH]c(=O)c2c1C	none
CCOc1ccccc1NC(=O)NCc1ccc2c(c1)OCO2	AHR activator 97.4 | AHR act cf 73.9 | PXR act counter 39.6
Cc1ccc2[nH]c(CNC(=O)c3ccccc3F)cc2c1	none
Cc1cc(N/N=C/c2ccc(O)cc2O)nc(-c2ccccc2O)n1	none
Cc1ncc(CO)c(/C=N/Nc2ccc(C(F)(F)F)cn2)c1O	AHR activator 81 | AHR act cf inactive | PXR act counter 15
Cn1cccc1/C=N\NC(=O)Cc1ccc(Br)c2ccccc12	none
CCC(Oc1ccccc1OC)C(=O)Nc1ccc2c(c1)OCO2 (stereo not given)	AHR activator 115.4 | AHR act cf 114.8 | PXR act counter 56.1
C=CCn1c(NC(=O)c2ccc(C)cc2)nc2ccccc21	AHR activator 99 | AHR act cf 93 | PXR act counter 29
CC1=NN(C(N)=S)C(=O)C1N=Nc1cccc(Cl)c1 (stereo not given)	AHR activator 85 | AHR act cf 148 | PXR act counter 27
CN(C)/C=N/c1nc(-c2ccc3c(c2)OCO3)cs1	AHR activator 81 | AHR act cf 69 | PXR act counter 28
CCc1c(C)c2c(C)nn(-c3ccccc3)c2[nH]c1=O	AHR activator 97 | AHR act cf 94 | PXR act counter 24
COc1ccc(Nc2nc(N)c([N+](=O)[O-])c(NCc3ccccc3)n2)cc1	none
O=C(O)CC1(CC(=O)Nc2cccc(C(=O)O)c2)CCCC1	none
COc1ccc(NC(=O)CNc2ccccc2N2CCCC2=O)cc1S(=O)(=O)N1CCOCC1	none (no result: PolyA inhibitor)
O=C(NCc1ccccc1F)C1CCCN1C(=O)Nc1ccccc1 (stereo not given)	none
O=c1cc(-c2ccc3c(c2)OCO3)oc2ccccc12	AHR activator 104 | AHR act cf 142 | PXR act counter 79
Cc1ccc2nc(-c3ccncc3)[nH]c2c1	AHR activator 134 | AHR act cf 87 | PXR act counter 21
O=C(N/N=C/c1ccc2c(c1)OCO2)c1ccc2c(c1)OCO2	AHR activator 115.3 | AHR act cf 93.3 | PXR act counter 25.4
Cc1cc(N/N=C/c2cccc(Br)c2)nc2ccccc12	AHR activator 100 | AHR act cf 97 | PXR act counter 34
Nc1c(C(=O)c2ccccc2)oc2ccc(Br)cc12	AHR activator 79 | AHR act cf 120 | PXR act counter 12
S=C(Nc1ccccc1)c1nc2ccccc2s1	AHR activator 124 | AHR act cf 142 | PXR act counter inactive
C/C(=N/Nc1ccc(F)cc1)c1ccc(Cl)s1	AHR activator 84 | AHR act cf 68
COc1ccc(NC(=O)CN(C)C(=O)/C=C/c2cn(-c3ccccc3)nc2-c2cccs2)cc1	none
COc1cc(NC(=O)c2ccc(F)cc2)c(OC)cc1Cl	AHR activator 86 | AHR act cf 103 | PXR act counter 20
CC(C)C(=O)NC(=S)Nc1sc2c(c1C(N)=O)CCCC2	AHR activator 90 | AHR act cf 97 | PXR act counter 16
CCc1ccccc1NC(=O)Nc1ccc2c(c1)OCO2	AHR activator 87.0 | AHR act cf 92.3 | PXR act counter 85.8
CCS(=O)(=O)N1CCC(C(=O)Nc2cc(C)ccc2O)CC1	none
Cc1nc(NC(=O)CC(C)C)sc1-c1csc(Nc2ccc(Cl)cc2)n1	AHR activator 92 | AHR act cf 96 | PXR act counter 20
CN(C)CCCN1C(=O)c2cccc3cccc(c23)C1=O	AHR activator 141 | AHR act cf 163
O=S(=O)(Nc1cccc(-c2nc3cccnc3s2)c1)c1ccc2c(c1)OCCO2	none
CCOc1ccccc1NC(=O)Nc1ccon1	none
Cc1ccc2nc3c(cc2c1)c(NC(=O)c1ccccn1)nn3CC(C)C	none
O=C1CN(C(=O)c2ccc(Br)o2)C(c2ccc(F)cc2)c2cc(Cl)ccc2N1 (stereo not given)	none
COCCCN(C(=O)C1CCC1)c1c(N)n(Cc2ccccc2)c(=O)[nH]c1=O	none (no result: PolyA inhibitor)
O=[N+]([O-])c1cc(/C=N\Nc2nc(-c3ccccc3)cs2)ccc1O	AHR activator 119 | AHR act cf inactive | PXR act counter inactive
Cn1c(=O)n(CCc2ccccc2)c2ccccc21	AHR activator 125 | AHR act cf 111 | PXR act counter 40
CCCc1nn(C)c(C(=O)Nc2ccccc2)c1Cl	AHR activator 82 | AHR act cf 89 | PXR act counter 13
C=CCNc1nc(N)c([N+](=O)[O-])c(Nc2ccccc2OC)n1	AHR activator 116 | AHR act cf 123 | PXR act counter 21
COc1ccc(N=CC2=C(O)CC(c3ccccc3)CC2=O)c(OC)c1 (stereo not given)	AHR activator 116, PolyA inhibitor inconclusive | AHR act cf 104 | PXR act counter 21
C=CCNc1nc(=S)[nH]c2cc(OC)c(OC)cc12	AHR activator 104 | AHR act cf 75 | PXR act counter 13
CCn1cc(/C=N\NC(=O)c2c[nH]c3ccccc23)c(C)n1	none
COc1ccc(C)cc1NC(=O)c1ccc2c(c1)OCO2	AHR activator 104.0 | AHR act cf 116.0 | PXR act counter 26.2
Cc1nn(-c2ccc(F)cc2)c2sc(C(=O)N3CCCCCC3)cc12	PolyA inhibitor inconclusive
CC1Sc2ccc(S(=O)(=O)CCC(=O)NCc3cccs3)cc2NC1=O (stereo not given)	none
CC(C)c1ccc(NC(=S)NC2CCCCCC2)cc1	none
Cc1ccc2c(CC(=O)NNC(=O)c3ccccc3O)coc2c1	none
NC1=NC(=Nc2ccc(Br)cc2)c2ccccc21	AHR activator 88 | AHR act cf inactive | PXR act counter 15
COc1ccc(NC(=O)c2cccc(N3C(=O)c4ccc(C(=O)Nc5ccc(OC)c(O)c5)cc4C3=O)c2)cc1O	none
O=C1c2ccccc2C(=O)N1CCOc1ccccc1	AHR activator 97 | AHR act cf 167 | PXR act counter 21
Cc1ccc2sc(NNC(=O)c3cc(-c4cccs4)nc4ccccc34)nc2c1C	none
CC(C)(C)c1ccc(C2=CC(c3ccccc3F)n3ncnc3N2)cc1 (stereo not given)	none

High-throughput results as filed in PubChem.
